# Compound activity (PubChem BioAssay)
# V-ATPase pH: alters yeast V-ATPase proton transport. 0.37% of 350,000 active. S. cerevisiae, pHLuorin cytosolic pH fluorescence. response, % at 10 µM. AID 504577; in the data active = response mostly above about 7.3%, no sharp cut-off; inactive = mostly below about 5.4%; also: actives read high
# CendR NRP1 mod: alters CendR peptide binding to human NRP-1; 0.85% of 360,000 active; FAM-RPARPAR peptide binding to NRP-1, fluorescence polarization; inhibition, % at 25 µM; O14786;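 active = inhibition or corrected inhibition above about 18%, plus a signal ratio from 0.5 to 1.5, limit read from the data, passing the limit was not always enough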
# ASAP1 GAP inh: ASAP1 ArfGAP inhibition; ASAP1-stimulated ARF1 GTP hydrolysis, GDP FP detection; inhibition, % at 16.5 µM; 0.19% of 360,000 active; AID 624377; in the data active = inhibition above about 25%;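 also: 0% = vehicle with enzyme and substrate and 100% = no enzyme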
# Target sequence (Q9ULH1 325-724 limits assumed): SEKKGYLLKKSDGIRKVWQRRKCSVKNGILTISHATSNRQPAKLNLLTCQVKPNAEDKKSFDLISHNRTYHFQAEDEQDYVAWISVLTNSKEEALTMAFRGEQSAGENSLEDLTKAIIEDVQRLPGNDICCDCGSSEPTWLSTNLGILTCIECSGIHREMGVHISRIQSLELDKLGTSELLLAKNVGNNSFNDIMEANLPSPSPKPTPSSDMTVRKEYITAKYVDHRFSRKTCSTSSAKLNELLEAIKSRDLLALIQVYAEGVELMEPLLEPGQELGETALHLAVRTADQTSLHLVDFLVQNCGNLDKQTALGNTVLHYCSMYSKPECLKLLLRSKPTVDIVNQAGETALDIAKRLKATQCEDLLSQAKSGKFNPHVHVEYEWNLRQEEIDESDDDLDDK
# ARFGAP1 inh: inhibitors of rat ARFGAP1 | AID 651572 | inhibition, % at 16.5 µM | Q62848 | 0.26% of 360,000 active | Arfgap1-stimulated ARF1 GTP hydrolysis, GDP FP detection;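 active = inhibition above a per-plate limit, mean inhibition of low control wells plus 3 SD, cut at about 25% in these data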;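 also: 0% = DMSO wells with enzyme and 100% = wells lacking Arfgap1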
# Target sequence (Q62848 1-136 limits assumed): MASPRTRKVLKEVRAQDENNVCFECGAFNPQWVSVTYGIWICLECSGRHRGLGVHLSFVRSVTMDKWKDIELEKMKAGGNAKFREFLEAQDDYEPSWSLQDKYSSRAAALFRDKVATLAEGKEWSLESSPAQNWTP
#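 System: truncated rat Arfgap1 GAP domain / Benchmarks: high control wells lacking Arfgap1, low control full reaction with DMSO / Times: compound-enzyme preincubation 20 min, reaction 120 min, detection 60 min, 25 °C / Repeats: one replicate per compound / Also added: human ARF1(Δ1-17)-GTP substrate / Measured by: Tracer-displacement fluorescence polarization with EDTA stop, 620/688 nm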
# Granule exo inh: blocks lytic granule exocytosis | TALL-104 LAMP-1 surface exposure, flow cytometry; cells stimulated with thapsigargin and PMA | inhibition, % at 10 µM | 0.66% of 360,000 active;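 active = inhibition above about 55%, limit read from the data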
# * = called active by the depositor; x = no result given. An excerpt weighted towards active compounds, which were near 2.2% of everything screened.
SMILES,V-ATPase pH,CendR NRP1 mod,ASAP1 GAP inh,ARFGAP1 inh,Granule exo inh
Cc1nc(SCC(=O)NCC2CCCO2)c2c(C)c(C)sc2n1 (centres undefined),13*,21,5,16,1
CC(C)(C)OC(=O)N1CCN(C(=O)c2[nH]cnc2C(=O)NCc2ccccc2)CC1,-4,33*,8,-2,4
O=C(/C=C/c1cccnc1)c1ccc(NC(=O)c2cccc(Br)c2)cc1,2,19*,26*,8,1
Cc1[nH]c(-c2ccc3c(c2)OCO3)nc1C(=O)O,-1,6,-1,-4,2
COc1ccc(/C=N/n2c(N)c(S(=O)(=O)c3cccs3)c3nc4ccccc4nc32)cc1OC,-2,-2,7,-7,2
Cc1cccc(CNC(=O)c2sc(=O)n(Cc3ccc(S(C)(=O)=O)cc3)c2C)c1,x,1,-13,-8,-2
Cc1cccc(-c2noc(CSc3ccccc3)n2)c1,-2,31*,2,8,-1
CC1(C)S[C@@H]2[C@H](NC(=O)COc3ccccc3)C(=O)N2C1C(=O)OCC1CCCCC1 (some centres undefined),7,25*,-12,-7,0
COc1ccc(-c2cc(NC(=O)Cc3c(C)[nH]c4ccccc34)ccc2Nc2cccnc2)cc1OC,x,x,8,6,x
C[C@@H]1CN(C(=O)OC(C)(C)C)CCN1c1ccc(N2CC[C@@H](O)C2)c(C#N)c1,x,x,1,-2,x
Cn1c(=O)c2cc(NC(=O)CCc3cccnc3)ccc2n1Cc1ccc(F)cc1,x,-5,-3,-1,17
CCOc1ccc(S(=O)(=O)NNC(=O)c2cc3ccccc3o2)cc1,-2,43*,-3,4,-3
CC(C)(C)OC(=O)N[C@H]1C=C[C@@H](CC(=O)OCC(F)(F)F)C1,x,x,15,14,x
CN1CCN(C(=O)c2ccc(N(C)S(=O)(=O)c3cccs3)cc2)CC1,0,22*,-13,-5,-6
Cc1ccc(Nc2cc(C)nc3ccc(C)cc23)cc1,-2,21*,10,5,54
CC(C)(C)c1ccc(CN2N=Nc3ccccc3S2(=O)=O)cc1,0,-13,-4,4,97*
COCc1cc(N2CCNC[C@H]2C)ccc1N1CCS(=O)(=O)CC1,x,x,-8,14,x
O=C(COc1ccccc1Cl)N1CCNC1=O,0,-10,6,4,2
C=CCN1C(=O)c2n[nH]c(C(C)C)c2C1c1ccccc1 (centres undefined),x,x,-7,3,x
COc1cc(C(=O)O/N=C2/C=C(C)C(=O)C=C2C)cc(OC)c1OC,-1,2,-2,1,-2
O=C1NC(c2ccc(Br)cc2)c2c(-c3ccccc3)n[nH]c21 (centres undefined),x,x,7,6,x
COc1ccccc1/C=C1\SC(=S)N(CCC(=O)NCCc2ccc(O)cc2)C1=O,6,-2,14,6,88*
Nc1cccc2nc3ccccc3cc12,-5,8,x,x,-2
CC(C)OC(=O)CSc1nnc(-c2ccccn2)n1-c1ccccc1,1,21*,-3,-10,3
Cc1cccc(NC(=O)c2ccc(-n3cncn3)c([N+](=O)[O-])c2)c1,-1,1,-9,-4,-9
SMILES,V-ATPase pH,CendR NRP1 mod,ASAP1 GAP inh,ARFGAP1 inh,Granule exo inh
N#Cc1c(Nc2ccccc2)sc(C(=O)c2ccccc2)c1N,5,7,-2,4,1
CCCCCn1c(=O)[nH]c2cc(C(=O)NCCCN3CCC(C)CC3)ccc2c1=O,0,28*,-11,8,3
CCOC(=O)c1csc(COc2ccc(OC)cc2)n1,5,30*,1,9,3
Cc1ccc(S(=O)c2ccc([N+](=O)[O-])c3nonc23)cc1 (centres undefined),0,-36,-15,-9,101*
CCc1nn(CCCC(=O)N(C)Cc2ccccc2)c(=O)c2cc3occc3n12,-2,8,0,3,2
COc1ccc(-c2csc(/C(C#N)=C\c3ccc(O)c([N+](=O)[O-])c3)n2)cc1OC,-1,-60,-4,1,93*
CN(C)Cc1c(C(=O)N/N=C/c2ccccc2OCc2c(F)cccc2Cl)nnn1-c1nonc1N,7,6,4,5,95*
COC(=O)c1cc2c(c3c4cc(OC)ccc4n(S(=O)(=O)c4ccc(OC)cc4)c13)C(=O)N(Cc1ccc(C(F)(F)F)cc1)C2,x,x,-10,3,x
COc1ccc(NC(=O)Nc2ccc3c(c2)C(=O)N([C@H](C)CO)C[C@H](C)[C@@H](CN(C)S(=O)(=O)c2cccs2)O3)cc1,2,-7,6,0,-4
COC(=O)C1=C(C)N(C)C(=NCc2ccc(OC)cc2)NC1c1ccc(F)cc1 (centres undefined),x,x,-5,2,x
O=C(/C(=C/c1ccncc1)n1ccnc1)c1ccc(Cl)cc1Cl,-1,x,-8,13,x
O=C(O/N=C1\C(=O)N(c2ccccc2)c2ccccc21)C1CC1,3,6,4,3,4
CCOc1ccc(C2NC(=O)C(C#N)=C(S)N2c2cccc(C)c2)cc1OC (centres undefined),-2,-9,7,3,69*
O=C(Nc1ccc(F)cc1F)c1ccc2c(=O)n3c(nc2c1)CCC3,-1,10,5,3,-5
O=C(NS(=O)(=O)N1CCOCC1)C1=C(N2CCCC2)COC1=O,1,6,2,-2,15
COc1ccc(N2C(=O)c3n[nH]c(C(C)C)c3C2c2ccc(F)cc2)cc1 (centres undefined),x,x,14,-11,x
COC(=O)[C@]12C[C@H](CC(=O)N3CCOCC3)C(=O)N(CCC3=CCCCC3)C1=C[C@H](C(C)(C)C)O[C@@H]2C,x,x,4,-9,x
CNCc1ccccc1Sc1cccc(O)c1,-3,9,-4,0,1
C=CCN1C=C2C(=O)C(C)(OC(=O)CCC(=O)OC)C(=O)C=C2C=C1C1CC1 (centres undefined),-1,38*,-15,13,-11
